# Experimental data collected from several papers.
# Each line is one published result; the experiments were not run side by side.
# BTK: Tyrosine-protein kinase BTK (BTK, Homo sapiens, UniProt Q06187)
Structure (SMILES),target,assay,setting,measurement,result
Cc1nc(Nc2ncc(C(=O)Nc3c(C)cccc3Cl)s2)cc(N2CC[C@@H](O)C2)n1,BTK,"enzyme activity, inhibitor, mobility shift",1 nM,inhibition,74%
C[C@H](NC(=O)C(=O)Nc1ccccc1C(C)(C)C)C(=O)N[C@@H](CC(=O)O)C(=O)COc1c(F)c(F)cc(F)c1F,"Caspase-8 (CASP8, Homo sapiens, UniProt Q14790)","enzyme activity, inhibitor",,kinact/KI,2.74e+06 M⁻¹ s⁻¹
Cc1nc(Nc2ncc(C(=O)Nc3c(C)cccc3Cl)s2)cc(N2CCCCC2)n1,BTK,"enzyme activity, inhibitor, mobility shift",1 nM,inhibition,56%
C1=C/COCc2cc(ccc2OCCN2CCCC2)Nc2nccc(n2)-c2cccc(c2)COC/1,"Myosin light chain kinase, smooth muscle (MYLK, Homo sapiens, UniProt Q15746)",binding,0.1 µM,remaining binding,83%
[2H]c1cc(C)c(NC(=O)c2cnc(Nc3cc(N4CC[C@@H](N)C4)nc(C)n3)s2)c(Cl)c1,BTK,"enzyme activity, inhibitor, mobility shift",1 nM,inhibition,52%
Cc1cc(-c2ccnc3[nH]cc(F)c23)cc(F)c1[C@@]1(O)[C@H](C)CN(C(=O)CN)C[C@@H]1C,"RAC-beta serine/threonine-protein kinase (AKT2, Homo sapiens, UniProt P31751)","enzyme activity, inhibitor",0.1 µM,remaining activity,113%
NC/C(=C\F)COc1cccc(Cn2c(=S)[nH]c(=O)c3[nH]cnc32)c1,"D(4) dopamine receptor (DRD4, Homo sapiens, UniProt P21917, del265-296)","ligand displacement, radioligand",10 µM,inhibition,< 50%
[2H]c1cc(C)c(NC(=O)c2cnc(Nc3cc(N4CCCCC4)nc(C)n3)s2)c(Cl)c1,BTK,"enzyme activity, inhibitor, mobility shift",1 nM,inhibition,90%
Cc1cc(O)c(-c2ccc([C@@H](C)CN(C)C)cc2)c2c1[nH]c(=O)c1sccc12,"[Pyruvate dehydrogenase (acetyl-transferring)] kinase isozyme 1, mitochondrial (PDK1, Homo sapiens, UniProt Q15118)","enzyme activity, inhibitor","0.1 µM, lysate",inhibition,-15.2%
C#Cc1cc(-c2cc(Nc3nc(N[C@@H](C)c4ccc(F)cn4)ncc3Cl)n[nH]2)ccc1C=O,"Mitogen-activated protein kinase 12 (MAPK12, Homo sapiens, UniProt P53778)","enzyme activity, inhibitor",0.2 µM,inhibition,1.88%
CCCCC(=O)Nc1ccc(-c2ccc3ncn(CCC)c(=O)c3c2)cn1,"Mast/stem cell growth factor receptor Kit (KIT, Homo sapiens, UniProt P10721, T670I/V559D)","binding, competition with immobilised ligand",0.5 µM,remaining binding,79%
O=C(COc1ccc(Cl)c(F)c1)NC12CC(NC(=O)c3cnc(C(F)F)cn3)(C1)C2,"Translation initiation factor eIF2B subunit beta/Translation initiation factor eIF2B subunit delta (Homo sapiens, UniProt P49770+Q9UI10)","ligand displacement, TR-FRET",100 µM,inhibition,100%
N#Cc1ccc(NC(=O)Nc2ccccc2)cc1,"Mast/stem cell growth factor receptor Kit (KIT, Homo sapiens, UniProt P10721, D816V)","cell-free assay, competition with immobilised ligand",25 µM,remaining binding,89%
COc1ccc2oc(-c3ccc4nc(N)oc4c3)c/c(=N\c3ccccc3NC(=O)CCN)c2c1,BTK,binding,1 µM,remaining binding,96%
